Data set [1] in a line: Relative rate determined by setting MTII equal to 1 and dividing the apparent k-1 by the MTII value. Format: ADME.
Data set [2] addresses T1, Melanocyte-stimulating hormone receptor (Homo sapiens, UniProt Q01726). In words: Effective concentration against Melanocortin 1 receptor transfected into L-cells was determined by concentration of peptide for 50% maximal cAMP generation. Format: functional. The gist of the method: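 Human MC1R stably transfected into mouse L-cells, grown to confluence. Stopped with ice-cold ethanol. cAMP in the dried supernatant measured by competitive binding kit. Value is concentration for 50% maximal cAMP generation; n = 4.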

The target in data set [3] is T1, Melanocyte-stimulating hormone receptor. The data set is described as follows: The concentration that inhibits 50% specific binding was determined against the Melanocortin 1 receptor. The gist of the method:
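Cloned human MC1R stably expressed in L-cells, grown to confluence. Cells washed in binding buffer (MEM, 25 mM HEPES pH 7.4, 0.2% BSA, phenanthroline, leupeptin, bacitracin). Cells washed, lysed in NaOH/Triton, gamma counted.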

In data set [4] the target is Melanocortin 1 receptor (Rana pipiens). The data set is described as follows: Effective concentration for the effect of Melanocortin 1 receptor in the frog skin.

T1 sequence (Q01726 whole entry): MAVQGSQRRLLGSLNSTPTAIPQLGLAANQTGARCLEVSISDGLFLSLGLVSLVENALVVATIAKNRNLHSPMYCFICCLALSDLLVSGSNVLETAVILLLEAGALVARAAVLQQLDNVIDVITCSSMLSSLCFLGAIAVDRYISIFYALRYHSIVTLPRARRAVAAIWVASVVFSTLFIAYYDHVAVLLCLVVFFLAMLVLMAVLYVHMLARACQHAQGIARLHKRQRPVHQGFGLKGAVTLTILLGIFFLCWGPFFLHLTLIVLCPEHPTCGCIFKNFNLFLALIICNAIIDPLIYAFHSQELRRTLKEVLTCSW

The EC50 is the concentration at which the effect is half-maximal. The low end stands for a more potent agent, the high end for a less potent agent. Broadly, the IC50 is the concentration needed to halve the response being measured. A high value points to weaker potency. As to `CCCC[C@H](NC(C)=O)C(=O)N[C@@H](CC(=O)O)C(=O)N[C@@H](Cc1c[nH]cn1)C(=O)N[C@@H](Cc1ccccc1)C(=O)N[C@@H](CCCN=C(N)N)C(=O)N[C@@H](C(=O)N[C@@H](CCCCN)C(N)=O)[C@H](C)c1c[nH]c2ccccc12`, in data set [1], the Relative dissociation rate came to 2.33. For the same molecule, the concentration giving a half-maximal response (EC50) in data set [2] stood at 0.4 nM. For the same molecule, in data set [3], the half-inhibitory concentration (IC50) came to 2 nM.
Turning to `CCCC[C@H](NC(C)=O)C(=O)N[C@H]1CC(=O)NCCCCC(C(N)=O)NC(=O)C([C@H](C)c2c[nH]c3ccccc23)NC(=O)[C@H](CCCN=C(N)N)NC(=O)C(Cc2ccccc2)NC(=O)[C@H](Cc2c[nH]cn2)NC1=O` (single isomer, unassigned), the Relative dissociation rate in data set [1] turned out to be 2.5. The EC50 in data set [2] stood at 3 nM; in data set [4] it was 28.6 nM. In addition, the IC50 in data set [3] turned out to be 15 nM.
On the same counts, the results for `CCCC[C@H](NC(C)=O)C(=O)N[C@H]1CC(=O)NCCCCC(C(N)=O)NC(=O)C([C@@H](C)c2c[nH]c3ccccc23)NC(=O)[C@H](CCCN=C(N)N)NC(=O)C(Cc2ccccc2)NC(=O)[C@H](Cc2c[nH]cn2)NC1=O` (single isomer, unassigned) are 0.75, 0.3 nM, 0.44 nM and 0.5 nM.
The corresponding values for `CCCC[C@H](NC(C)=O)C(=O)N[C@H]1CC(=O)NCCCCC(C(N)=O)NC(=O)[C@@H]([C@@H](C)c2c[nH]c3ccccc23)NC(=O)[C@H](CCCN=C(N)N)NC(=O)C(Cc2ccccc2)NC(=O)[C@H](Cc2c[nH]cn2)NC1=O` (single isomer, unassigned) are 2.58, 1 nM, 0.06 nM and 3 nM.
